In ChEMBL document CHEMBL4049439, “Synthesis and Characterization of Tetrahydropyran-Based Bacterial Topoisomerase Inhibitors with Antibacterial Activity against Gram-Negative Bacteria” (J Med Chem, 2017):
Values after ≈ are worked out from the molar mass of the structure shown. Active and inactive are the calls of the source. The calls are words filed in the database; no cut-off is given here.

What was measured:
[1] = system: Escherichia coli; test: Antibacterial activity against wild-type Escherichia coli MG1655 by CLSI broth microdilution method; format: functional; settings: K-12 substr. MG1655
Outline: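 MIC (μg/mL) determined on wild-type E. coli MG1655, the parent of isogenic strains with truncated LPS or deleted TolC or AcrAB efflux.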

[2] = system: Escherichia coli; test: Antibacterial activity against Escherichia coli MG1655 harboring rfac deletion mutant by CLSI broth microdilution method; format: functional; settings: K-12 substr. MG1655
Outline: (§1)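 MIC (μg/mL) measured against engineered derivatives of E. coli MG1655. ΔrfaC has truncated LPS (raised permeability). ΔtolC lacks the outer-membrane TolC efflux component. ΔacrAB lacks the AcrAB efflux system of the cytoplasmic membrane.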

[3] = system: Escherichia coli; test: Ratio of MIC for wild-type Escherichia coli MG1655 to MIC for Escherichia coli MG1655 harboring rfac deletion mutant; format: functional, K-12 substr. MG1655
Outline: (§2)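 Fold change in MIC for each MG1655 derivative (ΔacrAB, ΔrfaC, ΔtolC) relative to the MIC measured on wild-type E. coli MG1655, with both MICs in μg/mL.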

[4] = system: Escherichia coli; test: Antibacterial activity against Escherichia coli MG1655 harboring tolC deletion mutant by CLSI broth microdilution method; format: functional; settings: K-12 substr. MG1655; outline: as §1
[5] = system: Escherichia coli; test: Ratio of MIC for wild-type Escherichia coli MG1655 to MIC for Escherichia coli MG1655 harboring tolC deletion mutant; format: functional, K-12 substr. MG1655; outline: as §2
[6] = system: Escherichia coli; test: Antibacterial activity against Escherichia coli MG1655 harboring AcrAB deletion mutant by CLSI broth microdilution method; format: functional; settings: K-12 substr. MG1655; outline: as §1
[7] = system: Escherichia coli; test: Ratio of MIC for wild-type Escherichia coli MG1655 to MIC for Escherichia coli MG1655 harboring AcrAB deletion mutant; format: functional, K-12 substr. MG1655; outline: as §2
[8] = Solubility of the compound at pH 1 to 9; format: physicochemical; settings: buffer
[9] = system: Enterococcus faecalis; test: Antibacterial activity against Enterococcus faecalis by CLSI broth microdilution method; format: functional
[10] = system: Escherichia coli; test: Antibacterial activity against Escherichia coli by CLSI broth microdilution method; format: functional
[11] = system: Citrobacter freundii; test: Antibacterial activity against Citrobacter freundii by CLSI broth microdilution method; format: functional
[12] = Fraction unbound in NMRI mouse at 10 mg/kg, iv by rapid equilibrium dialysis; format: ADME, organism-based; settings: plasma
Outline: (§3)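 Mice dosed iv at 10 mg/kg or sc at 120 mg/kg. AUC normalized to dose (μg·h/(mL·dose)). Unbound AUC derived using fraction unbound. Clearance, Vdss and terminal half-life also derived.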

[13] = system: Mus musculus; test: Dose normalized unbound AUC in NMRI mouse at 10 mg/kg, iv by LC-MS/MS analysis; format: ADME, organism-based; settings: in vivo; outline: as §3
[14] = Volume of distribution at steady state in NMRI mouse at 10 mg/kg, iv by LC-MS/MS analysis; format: ADME, organism-based; settings: in vivo, read-out: Vdss
Outline: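 Mice received a single dose of 10 mg/kg intravenously, or 120 mg/kg subcutaneously for one compound. Clearance, Vdss, half-life, unbound fraction and dose-normalized AUC were derived from plasma exposure.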

[15] = Terminal half-life in NMRI mouse at 10 mg/kg, iv by LC-MS/MS analysis; format: ADME, organism-based; settings: in vivo, read-out: beta t1/2 (converted); outline: as §3
[16] = system: Staphylococcus aureus; test: Antibacterial activity against methicillin-sensitive Staphylococcus aureus A-1178 infected in cyclophosphamide-induced neutropenic NMRI mouse model assessed as log reduction in colony forming units in thighs at 40 mg/kg, sc treated 2 hrs post infection measured 22 hrs post dose; format: functional
Outline: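 Neutropenic mouse thigh model infected with a methicillin-sensitive S. aureus strain, subcutaneous dosing. Thigh CFU measured 24 h post-infection (22 h post-treatment). Net log reduction given against CFU at treatment start.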

[17] = Ratio of AUC in NMRI mouse to MIC for methicillin-sensitive Staphylococcus aureus A-1178 infected in cyclophosphamide-induced neutropenic NMRI mouse model at 40 mg/kg/day
[18] = biological target: hERG (KCNH2) (Homo sapiens, UniProt Q12809); test: Inhibition of human ERG assessed as reduction of K+ current at 30 uM
Outline: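 hERG K+ channel current reduction measured at 30 μM compound concentration.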

[19] = Cardiotoxicity against human induced pluripotent stem cell-derived cardiomyocytes assessed as free drug concentration causing inhibition of spontaneous rhythm after 5 to 60 mins by Fluo-4 dye based fluorescence assay; format: toxicity; settings: cardiac muscle cell
Outline: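 Spontaneous beating rhythm of human iPSC-derived cardiomyocytes monitored. Reported value is the lowest active concentration, free or total. Free/total conversion corrected for 20% serum in the test solution.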

[20] = system: Cavia porcellus; test: Cardiotoxicity in Dunkin-Hartley guinea pig assessed as free plasma concentration causing effect on heart rate administered as iv at 3 mg/kg for first 20 mins of infusion followed by 10 mg/kg for second 20 mins of infusion followed by 30 mg/kg for third 20 mins of infusion by LC-MS/MS analysis; format: toxicity, organism-based; settings: in vivo
Outline: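 Anesthetized guinea pigs received 3, 10 and 30 mg/kg iv over three consecutive 20 min periods. MAP, HR and ECG intervals (PR, QRS, RR, QT) recorded continuously. Blood drawn at the end of each period for drug levels. Value is the lowest plasma concentration differing from vehicle-treated animals. Free level uses unbound fraction from rapid equilibrium dialysis of guinea pig plasma.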

[21] = system: Mus musculus; test: Dose normalized AUC in NMRI mouse at 120 mg/kg, sc by LC-MS/MS analysis; format: ADME, organism-based; settings: in vivo; outline: as §3
[22] = Fraction unbound in NMRI mouse plasma at 120 mg/kg, sc by rapid equilibrium dialysis; format: ADME, organism-based; outline: as §3
[23] = system: Mus musculus; test: Dose normalized unbound AUC in NMRI mouse at 120 mg/kg, sc by LC-MS/MS analysis; format: ADME, organism-based; settings: in vivo; outline: as §3
[24] = Apparent clearance in NMRI mouse at 120 mg/kg, sc by LC-MS/MS analysis; format: ADME, organism-based; settings: in vivo; outline: as §3
[25] = Terminal half-life in NMRI mouse at 120 mg/kg, sc by LC-MS/MS analysis; format: ADME, organism-based; settings: in vivo, read-out: beta t1/2 (converted); outline: as §3
[26] = Clearance in dog at 1 mg/kg, iv by LC-MS/MS analysis; format: ADME, organism-based, Canis lupus familiaris; settings: in vivo
Outline: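 Dogs given 1 mg/kg iv. Clearance (mL/min/kg) and half-life (h) derived from plasma profiles.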

[27] = system: Escherichia coli; test: Antibacterial activity against Escherichia coli ATCC 25922 by CLSI broth microdilution method; format: functional
[28] = system: Escherichia coli; test: Antibacterial activity against Escherichia coli ATCC 25922 infected in cyclophosphamide-induced neutropenic NMRI mouse model assessed as reduction in colony forming units in thighs at 120 mg/kg, sc treated 2 hrs post infection measured 5.5 hrs post dose; format: functional, organism-based
Outline: (§4)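 Neutropenic murine thigh infection with an E. coli strain, compound given subcutaneously. Thigh CFU counted 7.5 h post-infection (5.5 h post-treatment). Net change expressed relative to CFU at treatment start.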

[29] = system: Escherichia coli; test: Antibacterial activity against Escherichia coli ATCC 25922 infected in cyclophosphamide-induced neutropenic NMRI mouse model assessed as log reduction in colony forming units in thighs at 360 mg/kg, sc treated 2 hrs post infection measured 5.5 hrs post dose; format: functional; outline: as §4

hERG (KCNH2), sequence (Q12809 whole entry): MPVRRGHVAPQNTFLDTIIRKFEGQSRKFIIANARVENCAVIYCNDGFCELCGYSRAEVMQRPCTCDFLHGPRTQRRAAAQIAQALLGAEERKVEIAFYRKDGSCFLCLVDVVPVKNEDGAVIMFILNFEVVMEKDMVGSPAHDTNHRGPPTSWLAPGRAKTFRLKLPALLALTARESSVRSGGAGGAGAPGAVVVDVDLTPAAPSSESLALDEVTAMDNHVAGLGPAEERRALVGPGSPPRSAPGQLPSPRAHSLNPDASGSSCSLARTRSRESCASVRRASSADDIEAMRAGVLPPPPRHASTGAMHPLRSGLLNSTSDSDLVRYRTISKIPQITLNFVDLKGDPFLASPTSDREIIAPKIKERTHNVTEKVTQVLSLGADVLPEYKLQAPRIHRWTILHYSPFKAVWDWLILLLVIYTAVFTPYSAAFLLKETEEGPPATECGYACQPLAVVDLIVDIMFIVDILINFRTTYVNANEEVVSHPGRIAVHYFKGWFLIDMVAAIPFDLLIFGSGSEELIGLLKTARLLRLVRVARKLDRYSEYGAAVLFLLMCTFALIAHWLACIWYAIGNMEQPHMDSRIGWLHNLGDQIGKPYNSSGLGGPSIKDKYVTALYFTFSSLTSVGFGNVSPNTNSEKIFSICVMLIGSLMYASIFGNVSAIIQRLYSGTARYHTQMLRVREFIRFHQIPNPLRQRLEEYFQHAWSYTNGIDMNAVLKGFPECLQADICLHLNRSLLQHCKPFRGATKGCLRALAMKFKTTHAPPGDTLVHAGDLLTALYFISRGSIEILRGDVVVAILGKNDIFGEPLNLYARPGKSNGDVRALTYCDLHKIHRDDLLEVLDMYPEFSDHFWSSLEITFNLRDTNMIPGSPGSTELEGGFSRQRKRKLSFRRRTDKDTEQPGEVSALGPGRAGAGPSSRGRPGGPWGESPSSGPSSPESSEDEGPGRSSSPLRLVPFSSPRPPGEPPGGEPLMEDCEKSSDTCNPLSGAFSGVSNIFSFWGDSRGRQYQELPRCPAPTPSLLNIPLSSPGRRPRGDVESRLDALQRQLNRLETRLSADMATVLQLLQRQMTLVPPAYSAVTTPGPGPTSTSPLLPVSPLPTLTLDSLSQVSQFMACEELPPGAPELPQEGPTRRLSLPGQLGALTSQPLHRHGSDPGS

COc1ccc2ncc(F)c(C[C@H](N)[C@@H]3CC[C@@H](NCc4ccc5c(n4)NC(=O)CO5)CO3)c2n1
MIC [1]: 0.063 µg/mL (≈ 0.131 µM) | MIC [2]: 0.031 µg/mL (≈ 0.0642 µM) | Ratio [3]: 2 | MIC [4]: 0.008 µg/mL (≈ 0.0166 µM) | Ratio [5]: 8 | MIC [6]: 0.008 µg/mL (≈ 0.0166 µM) | Ratio [7]: 8 | solubility [8]: > 100 µg/mL | MIC [9]: 0.25 µg/mL (≈ 0.518 µM) | MIC [10]: 0.125 to 0.5 µg/mL (≈ 0.259 to 1.04 µM) | MIC [11]: 0.25 µg/mL (≈ 0.518 µM) | fraction unbound [12]: 0.15 | fAUC/dose [13]: 35.4 µg·h/mL | Vd [14]: 12.3 L/kg | half-life [15]: 5.6 h | Activity [16]: >2.5 log10CFU | RatioAUC/MIC [17]: 23.5 | inhibition at 30 µM [18]: 86% | Drug uptake(free) [19]: 0.28 µM | Cp(f) [20]: 0.53 µM

COc1ccc2ccc(=O)n(C[C@H](N)[C@@H]3CC[C@@H](NCc4ccc5c(n4)NC(=O)CO5)CO3)c2n1
MIC [9]: 1 µg/mL (≈ 2.08 µM) | MIC [10]: 0.5 to 2 µg/mL (≈ 1.04 to 4.16 µM) | MIC [11]: 1 µg/mL (≈ 2.08 µM) | AUC/dose [21]: 186 µg·h/mL | fraction unbound [22]: 0.369 | fAUC/dose [23]: 68.6 µg·h/mL | CL/F [24]: 86 mL/min/kg | half-life [25]: 5.2 h | clearance [26]: 45 mL/min/kg | MIC [27]: 0.25 µg/mL (≈ 0.52 µM) | Activity [28]: inactive | Activity [29]: 2 log10CFU | inhibition at 30 µM [18]: 37% | Drug uptake(free) [19]: 0.27 to 0.81 µM | Cp(f) [20]: 11 µM
